Measured values reported in ChEMBL document CHEMBL1122773 (1984).
Values after ≈ are worked out from the molar mass of the structure shown.

system: Staphylococcus aureus; assay: In vitro antibacterial activity for minimum inhibition concentration (MIC) required to inhibit growth of Staphylococcus aureus; format: functional
Outline: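 Broth microdilution in brain/heart infusion broth, inoculated with a standardized suspension to a final 10^5 viable cells/mL. Incubation 20 h at 37 °C. MIC read as the lowest concentration preventing visible growth.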

Structure (SMILES)	MIC [µg/mL]
CCCCCC[C@@H]1CCN[C@H](C(=O)NC(C(C)Cl)C2OC(SC)C(O)C(O)C2O)C1 (stereo partly drawn)	0.03 (≈ 0.0642 µM)
CCCC[C@@H]1CCN(CCO)[C@H](C(=O)NC(C(C)Cl)C2OC(SC)C(O)C(O)C2O)C1 (stereo partly drawn)	0.16 (≈ 0.331 µM)
CSC1OC(C(NC(=O)[C@H]2CCCCN2C)C(C)Cl)C(O)C(O)C1O (stereo partly drawn)	> 100
CSC1OC(C(NC(=O)[C@H]2CC3CCN2CC3)C(C)Cl)C(O)C(O)C1O (stereo partly drawn)	50 (≈ 122 µM)
CSC1OC(C(NC(=O)[C@H]2CCCCCN2)C(C)Cl)C(O)C(O)C1O (stereo partly drawn)	> 100
CSC1OC(C(NC(=O)c2ccncc2)C(C)Cl)C(O)C(O)C1O (stereo not drawn)	> 1000
CCCc1ccnc(C(=O)NC(C(C)Cl)C2OC(SC)C(O)C(O)C2O)c1 (stereo not drawn)	> 100
CSC1OC(C(NC(=O)c2cccc(C)n2)C(C)Cl)C(O)C(O)C1O (stereo not drawn)	> 25
CCCCCC[C@@H]1CCN(C)[C@H](C(=O)NC(C(C)Cl)C2OC(SC)C(O)C(O)C2O)C1 (stereo partly drawn)	0.3 (≈ 0.624 µM)
CSC1OC(C(NC(=O)[C@H]2CCC[C@@H](C)N2)C(C)Cl)C(O)C(O)C1O (stereo partly drawn)	> 25
CCc1cccc(C(=O)NC(C(C)Cl)C2OC(SC)C(O)C(O)C2O)n1 (stereo not drawn)	> 25
CSC1OC(C(NC(=O)[C@@H]2C[C@H](C(C)(C)C)CCN2)C(C)Cl)C(O)C(O)C1O (stereo partly drawn)	2 (≈ 4.56 µM)
CC[C@H]1CCC[C@@H](C(=O)NC(C(C)Cl)C2OC(SC)C(O)C(O)C2O)N1 (stereo partly drawn)	> 25
CC[C@H]1CCN[C@@H](C(=O)N[C@@H]([C@H]2O[C@H](SC)[C@H](O)[C@@H](O)[C@H]2O)[C@H](C)Cl)C1	250 (≈ 608 µM)
CSC1OC(C(NC(=O)c2ncccc2C)C(C)Cl)C(O)C(O)C1O (stereo not drawn)	> 100
CC[C@H]1CC[C@@H](C(=O)NC(C(C)Cl)C2OC(SC)C(O)C(O)C2O)NC1 (stereo partly drawn)	2 (≈ 4.87 µM)
CSC1OC(C(NC(=O)[C@@H]2CCN2)C(C)Cl)C(O)C(O)C1O (stereo partly drawn)	25 (≈ 70.5 µM)
CCC[C@@H]1CCN[C@H](C(=O)NC(C(C)Cl)C2OC(SC)C(O)C(O)C2O)C1 (stereo partly drawn)	0.5 (≈ 1.18 µM)
CSC1OC(C(NC(=O)[C@@H]2CCC[C@H](C)N2)C(C)Cl)C(O)C(O)C1O (stereo partly drawn)	> 25
CSC1OC(C(NC(=O)c2ccccn2)C(C)Cl)C(O)C(O)C1O (stereo not drawn)	62.5 (≈ 166 µM)
CCC[C@H]1CCN[C@@H](C(=O)NC(C(C)Cl)C2OC(SC)C(O)C(O)C2O)C1 (stereo partly drawn)	> 25
CSC1OC(C(NC(=O)c2cccnc2)C(C)Cl)C(O)C(O)C1O (stereo not drawn)	> 100
CC[C@@H]1CCN(C)[C@H](C(=O)NC(C(C)Cl)C2OC(SC)C(O)C(O)C2O)C1 (stereo partly drawn)	0.2 (≈ 0.471 µM)
CSC1OC(C(NC(=O)[C@H]2C[C@@H](C(C)(C)C)CCN2)C(C)Cl)C(O)C(O)C1O (stereo partly drawn)	> 25
CCCC[C@H]1CCN[C@@H](C(=O)NC(C(C)Cl)C2OC(SC)C(O)C(O)C2O)C1 (stereo partly drawn)	31.2 (≈ 71.1 µM)
CSC1OC(C(NC(=O)c2cc(C(C)(C)C)ccn2)C(C)Cl)C(O)C(O)C1O (stereo not drawn)	> 100
CSC1OC(C(NC(=O)[C@H]2CCCNC2)C(C)Cl)C(O)C(O)C1O (stereo partly drawn)	> 80
CSC1OC(C(NC(=O)[C@H]2CCCCN2)C(C)Cl)C(O)C(O)C1O (stereo partly drawn)	25 (≈ 65.3 µM)
CSC1OC(C(NC(=O)[C@@H]2CC3CCN2CC3)C(C)Cl)C(O)C(O)C1O (stereo partly drawn)	> 100

Other lines, results leading:

MIC [µg/mL]	Structure (SMILES)
3.9 (≈ 9.83 µM)	CSC1OC(C(NC(=O)[C@@H]2CCCCN2C)C(C)Cl)C(O)C(O)C1O (stereo partly drawn)
> 100	CC[C@H]1CCN(C)[C@@H](C(=O)NC(C(C)Cl)C2OC(SC)C(O)C(O)C2O)C1 (stereo partly drawn)
> 80	CS[C@H]1O[C@H](C(NC(=O)C2CCNCC2)C(C)Cl)[C@H](O)[C@H](O)[C@H]1O (stereo partly drawn)
62.5 (≈ 154 µM)	CCc1ccc(C(=O)NC(C(C)Cl)C2OC(SC)C(O)C(O)C2O)nc1 (stereo not drawn)
2.5 (≈ 5.49 µM)	CC[C@@H]1CCN(CCO)[C@H](C(=O)NC(C(C)Cl)C2OC(SC)C(O)C(O)C2O)C1 (stereo partly drawn)
2.5 (≈ 6.08 µM)	CC[C@@H]1CC[C@H](C(=O)NC(C(C)Cl)C2OC(SC)C(O)C(O)C2O)NC1 (stereo partly drawn)
0.06 (≈ 0.137 µM)	CCCC[C@@H]1CCN[C@H](C(=O)NC(C(C)Cl)C2OC(SC)C(O)C(O)C2O)C1 (stereo partly drawn)
1000 (≈ 2470 µM)	CCc1ccnc(C(=O)NC(C(C)Cl)C2OC(SC)C(O)C(O)C2O)c1 (stereo not drawn)
3.9 (≈ 10.2 µM)	CSC1OC(C(NC(=O)[C@@H]2CCCCN2)C(C)Cl)C(O)C(O)C1O (stereo partly drawn)
25 (≈ 63 µM)	CSC1OC(C(NC(=O)[C@@H]2NCCC[C@@H]2C)C(C)Cl)C(O)C(O)C1O (stereo partly drawn)
> 160	CC[C@H]1CCN(CCO)[C@@H](C(=O)NC(C(C)Cl)C2OC(SC)C(O)C(O)C2O)C1 (stereo partly drawn)
50 (≈ 108 µM)	CCCCCCc1ccnc(C(=O)NC(C(C)Cl)C2OC(SC)C(O)C(O)C2O)c1 (stereo not drawn)
> 25	CC[C@@H]1CCC[C@H](C(=O)NC(C(C)Cl)C2OC(SC)C(O)C(O)C2O)N1 (stereo partly drawn)
> 80	CSC1OC(C(NC(=O)[C@@H]2CCCNC2)C(C)Cl)C(O)C(O)C1O (stereo partly drawn)
0.5 (≈ 1.07 µM)	CCCCCC[C@H]1CCN[C@@H](C(=O)NC(C(C)Cl)C2OC(SC)C(O)C(O)C2O)C1 (stereo partly drawn)
0.3 (≈ 0.606 µM)	CCCCCCCC[C@@H]1CCN[C@H](C(=O)NC(C(C)Cl)C2OC(SC)C(O)C(O)C2O)C1 (stereo partly drawn)
> 10	CCCCCCCCc1ccnc(C(=O)NC(C(C)Cl)C2OC(SC)C(O)C(O)C2O)c1 (stereo not drawn)
12.5 (≈ 31.5 µM)	CSC1OC(C(NC(=O)[C@H]2NCCCC2C)C(C)Cl)C(O)C(O)C1O (stereo partly drawn)
1.56 (≈ 3.93 µM)	CSC1OC(C(NC(=O)[C@@H]2CCCCCN2)C(C)Cl)C(O)C(O)C1O (stereo partly drawn)
